Measurements: ChEMBL document CHEMBL1687715, “Therapeutic activity of an anti-idiotypic antibody-derived killer peptide against influenza A virus experimental infection” (Antimicrob Agents Chemother, 2008)
pEC50: −log10 of the molar value. Calls of active or inactive are those of the source. The calls are words filed in the database; no cut-off is given here.

Experiments:
Influenza A virus [1] = test: Antiviral activity against Influenza A virus/parrot/Ulster/73(H7N1) infected in LLC-MK2 cells assessed as of reduction in optical density values at 4 ug/ml using human RBCs by hemadsorption assay; assay type: functional, organism-based; conditions: A/parrot/Ulster/73(H7N1), Erythrocyte
Influenza A virus [2] = test: Antiviral activity against Influenza A virus/parrot/Ulster/73(H7N1) infected in MDCK cells assessed as of reduction in optical density values at 4 ug/ml using human RBCs by hemadsorption assay; assay type: functional, organism-based; conditions: A/parrot/Ulster/73(H7N1), Erythrocyte
LLC-MK2 [3] = test: Cytotoxicity against monkey LLC-MK2 cells assessed as effect on cell viability at 4 ug/ml; assay type: cell-based, Macaca mulatta; conditions: rhesus monkey
Procedure, shortened: (§1)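 Uninfected confluent monolayers were exposed to 4 μg/ml or left untreated. Viability was assessed by dye exclusion and MTT assay. DNA and RNA synthesis were measured by 48 h labelling with 10 μCi/ml [3H]thymidine or [3H]uridine, followed by counting of trichloroacetic acid-insoluble radioactivity.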

LLC-MK2 [4] = test: Cytotoxicity against monkey LLC-MK2 cells assessed as effect on DNA synthesis at 4 ug/ml; assay type: cell-based, Macaca mulatta; conditions: rhesus monkey; procedure, shortened: as §1
LLC-MK2 [5] = test: Cytotoxicity against monkey LLC-MK2 cells assessed as effect on RNA synthesis at 4 ug/ml; assay type: cell-based, Macaca mulatta; conditions: rhesus monkey; procedure, shortened: as §1
MDCK [6] = test: Cytotoxicity against MDCK cells assessed as effect on cell viability at 4 ug/ml; assay type: cell-based, Canis lupus familiaris; conditions: dog; procedure, shortened: as §1
MDCK [7] = test: Cytotoxicity against MDCK cells assessed as effect on DNA synthesis at 4 ug/ml; assay type: cell-based, Canis lupus familiaris; conditions: dog; procedure, shortened: as §1
MDCK [8] = test: Cytotoxicity against MDCK cells assessed as effect on RNA synthesis at 4 ug/ml; assay type: cell-based, Canis lupus familiaris; conditions: dog; procedure, shortened: as §1
Influenza A virus [9] = test: Antiviral activity against Influenza A virus/NWS/1933(H1N1) infected in BALB/c mouse assessed as reduction in mortality rate at 50 ug, ip administered once daily for 10 days and dosed 30 mins post infection relative to untreated control; assay type: functional, organism-based; conditions: Influenza A virus (A/NWS/1933(H1N1))
Procedure, shortened: (§2)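 BALB/c males, 4 weeks old, about 20 g, 10 per group, randomised. Daily i.p. treatment (50 or 100 μg/mouse, or 2 mg/mouse) in 100 μl 0.9% NaCl, starting 30 min after intranasal challenge and repeated for the next 10 days. Placebo was diluent. Mortality rate ratio versus placebo was derived by proportional hazards regression, with 95% CI.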

Influenza A virus [10] = test: Antiviral activity against Influenza A virus/NWS/1933(H1N1) infected in BALB/c mouse assessed as survival rate at 50 ug, ip administered once daily for 10 days and dosed 30 mins post infection; assay type: functional, organism-based; conditions: Influenza A virus (A/NWS/1933(H1N1))
Procedure, shortened: (§3)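 Male BALB/c mice, 4 weeks old, 10 per group. Given i.p. in 100 μl 0.9% NaCl once daily from 30 min post-challenge through the next 10 days; diluent for placebo. Survival was checked daily for 30 days, and day-30 survivors were counted as cured. Curves were compared by log-rank test. Four experiments were run.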

Mus musculus [11] = test: Toxicity in Influenza A virus/NWS/1933(H1N1) infected in BALB/c mouse assessed as effect on motor activity at 100 ug, ip administered once daily for 10 days and dosed 30 mins post infection; assay type: organism-based; conditions: in vivo
Mus musculus [12] = test: Toxicity in Influenza A virus/NWS/1933(H1N1) infected in BALB/c mouse assessed as weight loss at 100 ug, ip administered once daily for 10 days and dosed 30 mins post infection; assay type: organism-based; conditions: in vivo
Influenza A virus [13] = test: microbe, parasite or virus in culture; assay type: functional, organism-based; conditions: LLC-MK2, 24 h
Influenza A virus [14] = test: microbe, parasite or virus in culture; assay type: functional; conditions: LLC-MK2, 2 h
Influenza A virus [15] = test: microbe, parasite or virus in culture; assay type: functional; conditions: LLC-MK2, 2 h; remark: listed apart in the source
Influenza A virus [16] = test: microbe, parasite or virus in culture; assay type: functional; conditions: LLC-MK2, 6 h
Influenza A virus [17] = test: microbe, parasite or virus in culture; assay type: functional; conditions: LLC-MK2, 6 h; remark: listed apart in the source
Influenza A virus [18] = test: microbe, parasite or virus in culture; assay type: functional; conditions: LLC-MK2, 6 h; remark: listed apart in the source
Influenza A virus [19] = test: microbe, parasite or virus in culture; assay type: functional; conditions: LLC-MK2, 8 h
Influenza A virus [20] = test: microbe, parasite or virus in culture; assay type: functional; conditions: LLC-MK2, 8 h; remark: listed apart in the source
Influenza A virus [21] = test: microbe, parasite or virus in culture; assay type: functional; conditions: LLC-MK2, 8 h; remark: listed apart in the source
Influenza A virus [22] = test: microbe, parasite or virus in culture; assay type: functional; conditions: LLC-MK2, 8 h; remark: listed apart in the source
Influenza A virus [23] = test: microbe, parasite or virus in culture; assay type: functional; conditions: LLC-MK2, 4 h
Influenza A virus [24] = test: microbe, parasite or virus in culture; assay type: functional; conditions: LLC-MK2, 6 h; remark: listed apart in the source
Influenza A virus [25] = test: microbe, parasite or virus in culture; assay type: functional; conditions: LLC-MK2, 4 h; remark: listed apart in the source
Influenza A virus [26] = test: microbe, parasite or virus in culture; assay type: functional; conditions: LLC-MK2, 6 h; remark: listed apart in the source
Influenza A virus [27] = test: Antiviral activity against Influenza A virus/NWS/1933(H1N1) infected in BALB/c mouse assessed as survival rate at 100 ug, ip administered once daily for 10 days and dosed 30 mins post infection; assay type: functional, Influenza A virus (A/NWS/1933(H1N1)); procedure, shortened: as §3
Influenza A virus [28] = test: Antiviral activity against Influenza A virus/NWS/1933(H1N1) infected in BALB/c mouse assessed as reduction in mortality rate at 100 ug, ip administered once daily for 10 days and dosed 30 mins post infection relative to untreated control; assay type: functional, Influenza A virus (A/NWS/1933(H1N1)); procedure, shortened: as §2
Influenza A virus [29] = test: Antiviral activity against Influenza A virus/NWS/1933(H1N1) infected in BALB/c mouse assessed reduction in viral load in lung at 100 ug, ip measured after 6 days postinfection relative to untreated control; assay type: functional, Influenza A virus (A/NWS/1933(H1N1))
Procedure, shortened: (§4)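 Groups of 5 infected BALB/c mice, dosed i.p. daily, were killed on day 6 p.i. Each lung was weighed and homogenised in RPMI 1640. Titre was by TCID50 on MDCK monolayers: 10-fold dilutions, eight wells each, 3 days, cytopathic effect scored. Expressed per gram of lung; five homogenates per group, mean ± SD.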

Influenza A virus [30] = test: Antiviral activity against Influenza A virus/NWS/1933(H1N1) infected in BALB/c mouse assessed reduction in viral load in lung at 50 ug, ip measured after 6 days postinfection relative to untreated control; assay type: functional, organism-based; conditions: Influenza A virus (A/NWS/1933(H1N1)); procedure, shortened: as §4
Mus musculus [31] = test: Toxicity in Influenza A virus/NWS/1933(H1N1) infected BALB/c mouse assessed as incidence of mouse death at 100 ug, ip administered once daily for 10 days and dosed 30 mins post infection; assay type: organism-based; conditions: in vivo
Influenza A virus [32] = test: Antiviral activity against Influenza A virus/NWS/1933(H1N1) infected in BALB/c mouse assessed as survival rate at 2 mg, ip administered once daily for 10 days and dosed 30 mins post infection; assay type: functional, Influenza A virus (A/NWS/1933(H1N1)); procedure, shortened: as §3
Influenza A virus [33] = test: Antiviral activity against Influenza A virus/NWS/1933(H1N1) infected in BALB/c mouse assessed as reduction in mortality rate at 2 mg, ip administered once daily for 10 days and dosed 30 mins post infection relative to untreated control; assay type: functional, Influenza A virus (A/NWS/1933(H1N1)); procedure, shortened: as §2

For H-AKVTMTCSAS-OH, the inhibition (Influenza A virus [1]) was “Active”, the inhibition (Influenza A virus [2]) was “Active” and the Activity (LLC-MK2 [3]) was “Non-toxic”. The Activity (LLC-MK2 [4]) was “Non-toxic”, the Activity (LLC-MK2 [5]) was “Non-toxic” and the Activity (MDCK [6]) was “Non-toxic”. The Activity (MDCK [7]) was “Non-toxic”, the Activity (MDCK [8]) was “Non-toxic” and the Activity (Influenza A virus [9]) was “inactive”. The Activity (Influenza A virus [10]) was “inactive”, the Activity (Mus musculus [11]) was “Non-toxic” and the Activity (Mus musculus [12]) was “Non-toxic”. It also gave a pEC50 (Influenza A virus [13]) of 5.57, an inhibition at 4 µg/mL (Influenza A virus [14]) of 59.1% and an inhibition at 4 µg/mL (Influenza A virus [15]) of 96.3%. The inhibition at 4 µg/mL (Influenza A virus [16]) was 88.9%, the inhibition at 4 µg/mL (Influenza A virus [17]) was 76.9% and the inhibition at 4 µg/mL (Influenza A virus [18]) was 86.1%. It also gave an inhibition at 4 µg/mL (Influenza A virus [19]) of 71.2%, an inhibition at 4 µg/mL (Influenza A virus [20]) of 46.5% and an inhibition at 4 µg/mL (Influenza A virus [21]) of 93.6%. It also gave an inhibition at 4 µg/mL (Influenza A virus [22]) of 26.8%, an inhibition at 4 µg/mL (Influenza A virus [23]) of 62.4% and an inhibition at 4 µg/mL (Influenza A virus [24]) of 65.2%. It also gave an inhibition at 4 µg/mL (Influenza A virus [25]) of 45.1%, an inhibition at 4 µg/mL (Influenza A virus [26]) of 49.7% and a Survival (Influenza A virus [27]) of 50%. The “inhibition (INH)” value (Influenza A virus [28]) was 72%, the “fold change (FC)” value (Influenza A virus [29]) was 2 and the Activity (Influenza A virus [30]) was “Active”. The Activity (Mus musculus [31]) was “Non-toxic”.
`NC12CC3CC(CC(C3)C1)C2` [AMANTADINE] was tested, and the Survival (Influenza A virus [32]) was 50% and the “inhibition (INH)” value (Influenza A virus [33]) was 77%.
